The list is not random: actives were taken first. Their share in the collection is about 2.3%.
NS3 helicase inh – inhibitors of HCV NS3 helicase, primary screen, biochemical, Cy5 molecular beacon fluorescence | Hepatitis C virus NS3 helicase | NS3 helicase DNA unwinding | inhibition, % at 10.9 µM | AID 1800, 2009 | 290,000 compounds, 0.56% hits;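 active = inhibition above the mean of all tested compounds plus 3 SD, set per campaign, cut at about 35% in these data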;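 note: 0% = DMSO wells and 100% = thioflavine S control wells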
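Compound dosing – single dose, 10.9 µM nominal final, DMSO 0.8% final · System – NS3 helicase fragment of HCV · Buffer or medium – MOPS pH 6.5, MgCl2, DTT, Tween20, BSA · Signal – Cy5 beacon fluorescence read at start and 1 h · Also added – annealed dual-labelled DNA beacon duplex, ATP-started · Schedule – 1 h at 25 °C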
EBV gp42 inh – Epstein-Barr virus gp42 inhibitors, primary screen, biochemical, uHTS, fluorescence polarization; Glycoprotein 42 (Epstein-Barr virus (strain AG876)), Q1HVG2; inhibition, % (tested at 21.74 µM); Fluorescence polarization binding assay, mP read-out; 220,000 compounds, 0.42% hits; in the data active = inhibition above about 50%
GPR7 antagonist – GPR7 receptor antagonists, primary screen, cell-based, fluorescence, single concentration; Neuropeptides B/W receptor type 1 (Homo sapiens), P48145; GPR7-expressing cells, fluorescence antagonist assay; inhibition, % at 4.4 µM; 290,000 compounds, 1.1% hits; AID 1861, 2009; in the data active = inhibition above about 16%, passing the limit was not always enough;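 note: cells stimulated with the agonist NPW; 0% = agonist with vehicle and 100% = vehicle without agonist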
Target sequence (P48145 whole entry, looked up): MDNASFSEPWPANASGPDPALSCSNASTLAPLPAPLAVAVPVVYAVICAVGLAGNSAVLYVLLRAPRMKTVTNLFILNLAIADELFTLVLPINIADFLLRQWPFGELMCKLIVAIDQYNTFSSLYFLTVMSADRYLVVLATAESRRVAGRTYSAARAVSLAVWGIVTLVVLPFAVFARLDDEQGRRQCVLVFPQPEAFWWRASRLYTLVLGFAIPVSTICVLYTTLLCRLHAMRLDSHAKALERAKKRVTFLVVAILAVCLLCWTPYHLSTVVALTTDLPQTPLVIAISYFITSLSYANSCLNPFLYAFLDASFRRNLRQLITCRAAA
core dimer inh – inhibitors of HCV core protein dimerization, primary screen, biochemical, TR-FRET, high-throughput | TR-FRET GST/Flag-core106 dimerization, 1536-well | inhibition, % at 5 µM | 300,000 compounds, 0.33% hits | AID 1899, 2009;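 active = inhibition above the mean of all tested compounds plus 3 SD, set per screening campaign, cut at about 45% in these data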
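Material: GST/Flag-tagged HCV core106 proteins. Incubation: 4 h, 22.5 °C incubation. Read-out basis: inhibition (%) from 671 over 617 nm ratio. Measured by: TR-FRET, excitation 340 nm, emission 617 and 671 nm.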
EBNA-1 inhibitor – EBNA-1 DNA-binding inhibitors, primary screen, biochemical, fluorescence polarization; AID 1950, 2009; inhibition, % at 14.8 µM; 300,000 compounds, 0.34% hits; in the data active = inhibition above about 28%
ZTA counter – blocks Epstein-Barr virus ZTA, an EBNA-1 counter-screen | inhibition, % at 11 µM | AID 2234 | 320,000 compounds, 0.15% hits | ZTA-DNA binding, fluorescence polarization; in the data active = inhibition above about 33%
Target sequence (P03206 whole entry, looked up): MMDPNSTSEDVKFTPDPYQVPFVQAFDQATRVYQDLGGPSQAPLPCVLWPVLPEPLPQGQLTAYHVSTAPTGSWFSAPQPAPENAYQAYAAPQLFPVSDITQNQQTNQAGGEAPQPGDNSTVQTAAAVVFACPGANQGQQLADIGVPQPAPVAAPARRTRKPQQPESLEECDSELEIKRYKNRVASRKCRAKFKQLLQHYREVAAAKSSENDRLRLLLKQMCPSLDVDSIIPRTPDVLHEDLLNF
GPR7 antag cf – GPR7 receptor antagonists, confirmation, cell-based, fluorescence, single concentration; inhibition, % at 4.4 µM; shares compounds with GPR7 antagonist; GPR7-expressing cells, calcium fluorescence antagonist mode; 2,400 compounds, 52% hits; in the data active = inhibition above about 24%;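 note: stimulated with the GPR7 agonist NPW; 0% = agonist plus vehicle and 100% = vehicle alone without agonist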
MCHR1 antag – MCHR1 antagonists in cells, counter-screen for GPR7 antagonist project, cell-based, fluorescence, human; inhibition, % at 4.4 µM; MCHR1-expressing cells, fluorescence antagonist assay; AID 2148, 2009; 2,400 compounds, 62% hits; shares compounds with GPR7 antagonist; in the data active = inhibition above about 22%;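 note: 0% = vehicle with agonist and 100% = vehicle without agonist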
* marks the source's active call; other numbers are inactive results; nt = not tested or not shown.

SMILES | NS3 helicase inh | EBV gp42 inh | GPR7 antagonist | core dimer inh | EBNA-1 inhibitor | ZTA counter | GPR7 antag cf | MCHR1 antag
COc1ccccc1CC(=O)N1CCN(c2cccc(C(F)(F)F)c2)CC1 | 8.5 | -8.3 | 26.4* | 5.6 | -4.2 | -9.4 | 37.9* | 37.9*
CCCc1cnc(NCCNCC(O)COc2ccc(Cl)c(Cl)c2)nc1 (centres undefined) | -43.4 | -1.7 | 22.5* | -6.8 | -8.1 | 0.0 | 31.4* | 51.8*
CCOC(=O)N1[C@@H]2C=C(C)[C@@H]2[C@@H]2[C@@H](C)C(=O)N21 | -2.8 | -20.4 | -3.4 | 1.0 | -4.1 | 10.7 | nt | nt
O=C(O)CN1C(=O)c2cccc3c(Br)ccc1c23 | 10.0 | nt | -16.9 | 1.9 | -12.5 | -11.6 | nt | nt
COc1ccc(C2CC2/C(=N/O)c2ccccn2)cc1 (centres undefined) | 5.3 | 4.6 | 28.3* | 0.4 | -7.9 | -21.2 | 26.2* | 17.5
COc1cccc(-c2nc(N)nc(SC)c2C#N)c1 | -1.5 | -4.2 | -7.8 | -1.6 | 4.5 | -10.3 | nt | nt
O=C1c2ccccc2C(=O)N1c1ccc(Cc2ccncc2)cc1 | -0.2 | 8.9 | 0.3 | 0.4 | -5.4 | 1.9 | nt | nt
O=C(OCCN(C1=NS(=O)(=O)c2ccccc21)c1ccc(Cl)cc1)c1ccco1 | -3.6 | 22.5 | 1.5 | 11.7 | 3.1 | -13.8 | nt | nt
Cc1cc(C)c(S(=O)(=O)NCC2CCC(C(=O)NCCCN3CCOCC3)CC2)c(C)c1 (centres undefined) | -9.4 | -5.7 | 21.7* | nt | nt | nt | 12.3 | 7.2
COC(=O)[C@@]1(Cc2ccc(F)cc2)[C@H]2c3cc(C(=O)N4CCCC4)n(CCCNc4ncc(C(F)(F)F)cc4Cl)c3C[C@H]2CN1C(=O)c1ccccc1 | -50.0 | nt | 6.1 | 23.9 | 6.2 | 3.8 | nt | nt
CC1CC(C)CN(CCCNC(=O)c2ccc3c(c2)N(Cc2ccccc2)C(=O)c2ccccc2S3=O)C1 (centres undefined) | -33.1 | nt | 35.2* | -11.9 | -8.2 | -2.0 | 22.5 | 1.3
COc1ccc(F)cc1C(=O)C1CCCN(Cc2cn(C)c3ccccc23)C1 (centres undefined) | -33.1 | -4.3 | 23.6* | -3.7 | -2.3 | -18.0 | 32.6* | 30.3*
O=C(CSc1ncnc2scc(-c3ccccc3)c12)N1CCN(c2ccccc2F)CC1 | 1.1 | -8.0 | 26.7* | 15.3 | -17.4 | -1.0 | 25.2* | 33.6*
COc1ncnc(OC)c1S(=O)(=O)NCc1ccccc1 | 3.0 | nt | 10.1 | -5.8 | -7.9 | -4.8 | nt | nt
O=c1c2ccccc2nc(SCc2ccc([N+](=O)[O-])cc2)n1-c1ccccc1 | -4.7 | -11.3 | -2.6 | 12.9 | 2.4 | 2.6 | nt | nt
CN(CC1CCCO1)S(=O)(=O)c1ccc(C(=O)Nc2ccc(S(N)(=O)=O)cc2)cc1 (centres undefined) | -4.4 | nt | -13.3 | -0.8 | 3.6 | 2.0 | nt | nt
O=C(CCN1CCc2ccccc2C1)c1ccc2c(c1)OCCO2 | -1.5 | -18.9 | 23.2* | -0.3 | -4.1 | -4.9 | 12.1 | 22.2*
O=C(CCC1CCCCC1)NCCN1C2=NC[C@@H](Cc3ccccc3)N2C[C@H]1Cc1ccc(O)cc1 | -61.0 | -2.1 | 45.7* | -13.2 | -33.9 | -7.9 | 55.2* | 29.6*
COC(=O)c1ccc2c(=O)[nH]c(COC(=O)c3c(-c4ccccc4Cl)noc3C)nc2c1 | nt | nt | nt | 5.8 | -0.6 | -3.5 | nt | nt
CCc1ccc(/C=C2\Oc3cc(OS(C)(=O)=O)ccc3C2=O)cc1 | 3.9 | -1.3 | -5.1 | 5.0 | -12.8 | 13.7 | nt | nt
COc1ccc(-n2nc(C(=O)NCC(=O)NCCCN3CC(C)CC(C)C3)c3ccccc3c2=O)cc1OC (centres undefined) | 5.2 | nt | 4.4 | -0.9 | 6.5 | 11.6 | nt | nt
COc1cc(C(=O)NCCC2=CCCCC2)ccc1OCc1c(C)noc1C | nt | nt | nt | nt | nt | -14.1 | nt | nt
COCCn1c(CCC(=O)O)ccc1-c1cccs1 | 8.0 | 10.0 | -18.6 | -3.5 | 5.5 | -3.8 | nt | nt
CCC(C(=O)Nc1cccc(C(F)(F)F)c1)c1ccccc1 (centres undefined) | -10.1 | 6.2 | 28.3* | -16.8 | 9.7 | -13.6 | 8.2 | 47.4*
COc1cc(/C=C2\SC(=S)N(C(Cc3ccccc3)C(=O)O)C2=O)ccc1O (centres undefined) | 23.9 | -37.1 | 22.0* | -4.0 | -4.5 | 14.1 | 9.4 | 19.8
SMILES | NS3 helicase inh | EBV gp42 inh | GPR7 antagonist | core dimer inh | EBNA-1 inhibitor | ZTA counter | GPR7 antag cf | MCHR1 antag
CCOC(=O)Cc1cnc(NC(=O)CSc2nc(C(C)C)cc(=O)[nH]2)s1 | 25.3 | nt | 6.1 | -3.3 | -5.9 | -13.0 | nt | nt
Fc1ccc(C(c2nnnn2C2CCCC2)N(Cc2ccco2)CC2CCCO2)cc1 (centres undefined) | 1.9 | -20.9 | 31.7* | 11.9 | -1.8 | 12.5 | 43.5* | 53.2*
CN1CCN(c2ccc(S(=O)(=O)N3CCCCC3)cc2NC(=O)Cc2ccc(Cl)cc2)CC1 | -62.3 | -32.5 | 25.1* | 0.3 | -5.0 | 1.9 | 50.0* | 53.5*
O=S(=O)(Nc1nc2ccccc2nc1NCC1CCCO1)c1ccccc1 (centres undefined) | 4.7 | -8.0 | -1.5 | -1.9 | -3.4 | 6.0 | nt | nt
Cc1noc(C)c1CSc1nc2ccccc2n1CCc1ccccc1 | -14.3 | -19.1 | 26.0* | -0.3 | -6.0 | -10.6 | -2.8 | 9.8
C=CCn1c(SCC(=O)NCC2CCCO2)nc2scc(-c3ccccc3)c2c1=O (centres undefined) | -1.2 | nt | 3.9 | -1.4 | 2.9 | 3.4 | nt | nt
CC(C)(C)c1cc(C(=O)Nc2ccc(F)cc2)n(Cc2ccc(F)cc2)n1 | 2.3 | -6.4 | 22.7* | 4.0 | 6.8 | 4.1 | 2.5 | 56.2*
CCOc1ccc(CN(C)CC(O)COC(c2ccc(OC)cc2)c2ccc(OC)cc2)cc1 (centres undefined) | -78.0 | nt | 30.7* | 3.9 | 10.2 | -3.0 | 33.2* | 45.0*
CCCCc1ccc(NC(=S)Nc2ccc(Nc3ccc(OC)cc3)cc2)cc1 | -28.8 | -6.5 | -1.9 | -2.4 | -4.7 | -22.0 | nt | nt
O=S(=O)(NCc1cccnc1)c1ccc2c(c1)OCCO2 | 8.4 | -14.1 | 22.8* | 3.5 | 9.8 | 1.0 | -18.8 | 17.5
CCCCn1c(NC(=O)CC)c(C#N)c2nc3ccccc3nc21 | 10.2 | -42.2 | -1.2 | 0.4 | 6.0 | 22.1 | nt | nt
Cc1ccc(C(=O)N2CCOCC2)cc1S(=O)(=O)N1CCCC1 | 11.6 | nt | -5.2 | -2.5 | 8.2 | 4.7 | nt | nt
Cc1cccc(N2CCN(S(=O)(=O)c3cc4c(cc3Cl)NC(=O)CO4)CC2)c1C | -12.9 | nt | -5.2 | 16.7 | -4.1 | -8.8 | nt | nt
Cc1c(NC(=O)C23CC4CC(CC(Br)(C4)C2)C3)c(=O)n(-c2ccccc2)n1C | -1.9 | nt | -4.0 | 0.6 | -2.2 | 1.4 | nt | nt

Assay outcomes deposited in PubChem by several laboratories.
